This note sets out measurements from ChEMBL document CHEMBL1800056, “Discovery of 2-(6-{[(6-fluoroquinolin-2-yl)methyl]amino}bicyclo[3.1.0]hex-3-yl)-N-hydroxypyrimidine-5-carboxamide (CHR-3996), a class I selective orally active histone deacetylase inhibitor” (J Med Chem, 2010).

In one series the test system is Mus musculus. The series can be described thus: In-vivo inhibition of HDAC6 in human HCT116 cells xenografted CrTac:NCr-Fox1 nude mouse assessed as alpha-tubulin acetylation at 50 mg/kg, po administered daily for 16 days by Western blot analysis relative to control. Also on record: dose 50 mg/kg. The series is classed as functional, organism-based. To be noted: HCT-116. In a few lines: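 Female CrTac:NCr-Fox1(nu) mice, 6-8 weeks old, bearing bilateral sc HCT116 tumors (2 million cells). Daily oral 50 mg/kg in 10% DMSO-saline from day 6 (tumors ~5 mm) to day 16; vehicle controls. Tumor lysates taken 0.5, 1.0 and 4 h after the last dose. Western blot for acetylated histone H3 or α-tubulin, normalized to GAPDH.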

The next series concerns HCT-116. Kind of series: Antitumor activity against human HCT116 cells xenografted in BALB/c mouse assessed as suppression of tumor growth at 50 mg/kg, po administered QD for 14 days. Type of series: functional, organism-based. The arrangement: dose 50 mg/kg. Put shortly:
(§1)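 HCT116 xenografts in female nude BALB/c mice, run at EpiStem. Oral daily dosing for 14 days in 5% DMSO-saline at 50 or 75 mg/kg. Tumor volume measured relative to start; drug concentrations in tumor and plasma measured.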

For series [1], the system named is Rattus norvegicus. Kind of series: Oral bioavailability in rat at 10 mg/kg. To be noted: in vivo. Type of series: ADME, organism-based. In a few lines:
(§2)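 Rat single dose, iv 1 mg/kg or po 10 mg/kg, both in 1% DMSO-HPβC (11.25% w/v). AUC0-t in ng h/mL, clearance in (mL/min)/kg, t1/2 in h, F in %.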

The subject of series [2] is Rattus norvegicus. Kind of series: AUC (0 to t) in rat at 10 mg/kg, po. The series is classed as ADME, organism-based, Plasma. The arrangement: dose 10 mg/kg, route oral. To be noted: in vivo. In a few lines: as §2
Series [3] can be described thus: Ratio of GI50 for SAHA to compound for human […] cells after 72 hrs by WST-1 assay. Type of series: functional. Put shortly: (§3)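 Cells seeded at (1-5) × 10³/well in serum-containing medium and grown 24 h at 37 °C, 5% CO₂. They were then exposed for 72 h to HDAC inhibitor (0.6-10000 nM), with SAHA run alongside in the same panel. WST-1 was added for the final 4 h and read at 450 nm (650 nm reference). GI50 taken as 50% inhibition of the vehicle response, n = 6.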

The nature of series [4]: Drug level in tumor of BALB/c mouse at 50 mg/kg, po administered daily for 14 days. Type of series: ADME, organism-based, Neoplasm. Also on record: dose 50 mg/kg, route oral. To be noted: read-out: Drug uptake. In a few lines:
as §1

Series [5] is described as follows: Aqueous solubility of the compound in PBS at pH 5.5. Type of series: physicochemical.
Series [6] deals with Rattus norvegicus. Kind of series: AUC (0 to t) in rat at 1 mg/kg, iv. The arrangement: dose 1 mg/kg, route intravenous. Type of series: ADME, organism-based, Plasma. To be noted: in vivo. In a few lines: as §2
For a further series, the system named is A2780. The series can be described thus: Ratio of GI50 for SAHA to compound for human A2780 cells after 72 hrs by WST-1 assay. Type of series: functional. In a few lines: as §3

Values after ≈ are worked out from the molar mass of the structure shown. Active and inactive are the calls of the source. The calls are words filed in the database; no cut-off is given here.

Consider `O=C(NO)c1cnc(N2C[C@@H]3[C@H](C2)[C@H]3NCc2ccc(Cl)cc2)nc1`, for which the inhibition result in the series with Mus musculus was “inactive”.

On to `O=C(NO)c1cnc(N2C[C@@H]3[C@H](C2)[C@H]3NCc2ccc3cc(F)ccc3n2)nc1` [NANATINOSTAT], for which, in the series with HCT-116, the outcome was Active. The F in the series with Rattus norvegicus [1] worked out at 27%. Also, the AUCt was 102 ng·h/mL with Rattus norvegicus [2] and 124 ng·h/mL in the series with Rattus norvegicus [6]. The RatioGI50 in [3] was 19; in the series with A2780, 15. In addition, the concentration at 336 h in series [4] stood at 133 ng/mL. This compound gave a solubility in [5] of 3 µg/mL (≈ 7.61 µM).
